# Paper PMC8427777 (ACS Omega, 2021)
# Entries after “also recorded” stand apart in the source; their conditions may differ. Like-named read-outs stand apart in the source and are kept apart here. acyl = not defined here
# T1: recombinant human C5a (Homo sapiens, UniProt P01031)
# T1 sequence (P01031 678-751 limits assumed): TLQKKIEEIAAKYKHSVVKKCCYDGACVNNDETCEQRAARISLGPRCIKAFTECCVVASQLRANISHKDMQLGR
# T2: recombinant human C5a (human, UniProt P01031 678-751)
# T2 sequence (looked up): T1 sequence (P01031 678-751 limits assumed)
# B1: Vilobelimab: anti-C5a antibody (antibody, chains of the INN, looked up, V domains shown)
# VH: QVQLQQSGPQLVRPGTSVKISCKASGYSFTTFWMDWVKQRPGQGLEWIGRIDPSDSESRLDQRFKDRATLTVDKSSSTVYMQLSSPTSEDSAVYYCARGNDGYYGFAYWGQGTLVTVSS
# VL: DIVLTQSPASLAVSLGQRATISCKASQSVDYDGDSYMKWYQQKPGQPPKLLIYAASNLQSGIPARFSGSGSGTDFTLNIHPVEEEDAATYYCQQSNEDPYTFGGGTKLEIK
# B2: C5a: cationic proinflammatory glycoprotein, complement anaphylatoxin; ligand of C5aR1 (protein)
# chain: T1 sequence (P01031 678-751 limits assumed)
# Experiments:
# C5a = experiment: Effect of prednisone on SR3–C5a interaction by CD; format: binding, human; conditions: 0.5 μM PDN, 0.35 μM SR3, 0.1 μM C5a, PBS, 25 °C; preliminary
# [1] = up to 100 μM, in solution; ref not given ("has been reported"); cited from earlier work
# recombinant human C5a [2] = molecular target: T1, recombinant human C5a; experiment: Two-site CD study: ECL2 peptide; format: binding
# How it was run: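 Two-site CD: 0.1 μM recombinant human C5a was preincubated with 0.5 μM NT-peptide, then titrated with 0–1 μM ECL2 peptide. Far-UV CD was run at 25°C in 1× PBS (pH ∼ 7.4), with at least three scans (1 s time constant, 1 nm step). Each sample was prepared and read separately, and the signal of the corresponding free peptides was subtracted.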
# recombinant human C5a [3] = molecular target: T1, recombinant human C5a; experiment: Two-site fluorescence study: ECL2 peptide; format: binding; conditions: 0.5–1 μM SR1
# How it was run: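 Two-site fluorescence: 0.1 μM C5a was preincubated with 0.5 μM NT-peptide and titrated with 0–1 μM ECL2 peptide. Readings were taken in 1× PBS (pH ∼ 7.4) at 25°C, with excitation at 278–280 nm, emission at 290–450 nm and 5 nm slits. Three scans were averaged and the free-peptide signal was subtracted.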
# recombinant human C5a [4] = molecular target: T1, recombinant human C5a; experiment: CD titration of NT-peptides against recombinant human C5a; format: binding
# How it was run: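 Far-UV CD at 25°C in filtered, degassed 1× PBS (pH ∼ 7.4). Recombinant human C5a was held at 0.1 μM and NT-peptides (native Met1-Lys28 sequence or mutants) at 0–1 μM. Samples were incubated ≥1 h at 4°C, each prepared and read separately, with at least three scans (1 s time constant, 1 nm step). Free-peptide signal was subtracted, and data were converted to mean residue ellipticity, normalized and fitted by nonlinear regression for affinity.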
# [5] = Conformational analysis of free peptides by CD; format: physicochemical; conditions: 1 μM, PBS pH ∼7.4, 25 °C; compared with SR3
# [6] = Intrinsic tyrosine fluorescence of free peptides; format: physicochemical; conditions: at the working concentrations, 1× PBS pH ∼ 7.4, 25 °C
# COVID-19 = conditions: anti-C5a antibody; cited from earlier work
# recombinant human C5a [7] = molecular target: T2, recombinant human C5a; experiment: circular dichroism titration + other fluorescence titration
# C5aR1 = conditions: cited from earlier work
# recombinant human C5a [8] = molecular target: T2, recombinant human C5a; experiment: circular dichroism titration + other fluorescence titration; remark: listed apart in the source
molecule,measurement,setting,value
"C[C@]12C=CC(=O)C=C1CC[C@@H]1[C@@H]2C(=O)C[C@@]2(C)[C@H]1CC[C@]2(O)C(=O)CO [PDN, prednisone]",response of PDN-preincubated C5a to SR3 compared to free C5a,C5a,comparatively weaker response
"SR1: native ECL2 sequence of C5aR1 (Tyr174-Arg198), acylated and amidated, carrying Cys188/Ser mutation (acyl-YRVVREEYFPPKVLSGVDYSHDKRR-NH2; reading uncertain)",CD signature of free ECL2 peptide,[1],twisted short-stranded β-hairpin-like conformation
same,"CD response, C5a preincubated with SR3, 0.5 μM SR1","recombinant human C5a [2]; 0.1 μM C5a + 0.5 μM SR3, PBS, 25 °C, 0.5 μM SR1",substantially enhanced the CD signal
same,"CD response, C5a preincubated with SR3, 1 μM SR1 (vs 0.5 μM)","recombinant human C5a [2]; 0.1 μM C5a + 0.5 μM SR3, PBS, 25 °C, 1 μM SR1",did not change further
same,"CD response, C5a preincubated with SR4","recombinant human C5a [2]; 0.1 μM C5a + 0.5 μM SR4, compared to the C5a–SR3/C5a–SR5 system",relatively strong conformational response
same,"fluorescence response, C5a preincubated with SR3 or SR5",recombinant human C5a [3]; 0.1 μM C5a + 0.5 μM SR3 or SR5,consistent with the observation made in the CD; also recorded: modest change in fluorescence intensity
same,"fluorescence response, C5a preincubated with SR4",recombinant human C5a [3]; 0.1 μM C5a + 0.5 μM SR4,quenched appreciably
SR4 (MASFNYTTPAYGHYAAKATLDLNTPVAK),change of CD signal / conformation of C5a,"recombinant human C5a [4]; 0.1 μM C5a, 0-1 μM peptide, PBS pH ∼ 7.4, 25 °C",robust conformational alteration
same,binding affinity toward C5a in words,recombinant human C5a [4]; CD and fluorescence titration studies taken together (A1 and A2),could not be obtained reliably; also recorded: did not demonstrate a quantifiable binding affinity
same,effect of alanine mutations on conformational ordering,[5],can potentially affect the overall conformational ordering
same,intrinsic fluorescence,[6],very negligible
B1,outcome in COVID-19 treatment,COVID-19,favorable outcome
"MDSFNATTPDAGHADDKDTLDLNTPVDK (peptide, UniProt P21730 1-28, looked up) [SR5, Tyr/Ala mutant NT-peptide of C5aR1 (Met1-Lys28)]",Kd,recombinant human C5a [7],105 to 123 nM
B2,potency toward C5aR1,C5aR1,nanomolar to picomolar potency
same,potency toward C5aR1,C5aR1; native-like conditions,picomolar–nanomolar potency
"MDSFNYTTPDYGHYDDKDTLDLNTPVDK (peptide, UniProt P21730 1-28, looked up) [SR3, native NT-peptide of C5aR1 (Met1-Lys28)]",Kd,recombinant human C5a [7],126 to 193 nM
"acyl-YRVVREEYFPPKVLSGVDYSHDKRR-NH2 (peptide, UniProt P21730 174-198, looked up, reading uncertain) [SR1, ECL2 peptide of C5aR1 (Tyr174-Arg198)]",binding result,recombinant human C5a [8],binds
